PDI inh: inhibitors of human protein disulfide isomerase. inhibition, % at 10 µM. AID 588391. PDI insulin aggregation turbidity, A650, 90 min. P07237. 350,000 tested, 0.052% active;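 active means mean inhibition across replicates of 30% or more, whatever share of single replicates reach that level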
S100A4 inh HTS: S100A4-myosin IIA interaction inhibition; inhibition, % at 10.7 µM; 360,000 tested, 0.14% active; S100A4/TAMRA-MyoIIA peptide fluorescence polarization;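 active means mean inhibition of at least 70% across replicates, with every replicate also reaching that level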
Target sequence (P26447 whole entry, looked up): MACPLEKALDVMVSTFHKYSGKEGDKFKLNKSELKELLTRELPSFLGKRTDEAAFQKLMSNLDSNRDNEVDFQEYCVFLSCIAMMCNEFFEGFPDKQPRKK
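Test system: S100A4 monomer protein. Medium: HEPES buffer with Ca2+, pH 7.2. Reagent: fluorescent myosin IIA peptide, 5 nM. Compound dosing: single-point compound testing. Timing: 5 min between mix addition and reading. Benchmarks: DMSO neutral and TFP positive wells.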
ERAP1 inh: ERAP1 (human) enzyme inhibition. inhibition, % at 10.7 µM. AID 652197. recombinant ERAP1, Leu-AMC fluorescence, 60 min. 340,000 tested, 0.15% active;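 active means mean replicate inhibition of at least 30%, or all replicates individually reaching that 30% level; inactive means mean below 30% and not every replicate reaching it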
FGF22 binding: binders of recombinant human FGF22 by thermal shift. 340,000 tested, 1.5% active. SYPRO orange fluorescence; percent of sucrose octasulfate shift, DMSO zero. activity (Tm shift, normalised), % at 9.99 µM. AID 651658;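 active means mean Tm shift, scaled 0 neutral to 100 positive control, at about 1.3% or above, every replicate too, limit read from the data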
Target sequence (Q9HCT0 whole entry, looked up): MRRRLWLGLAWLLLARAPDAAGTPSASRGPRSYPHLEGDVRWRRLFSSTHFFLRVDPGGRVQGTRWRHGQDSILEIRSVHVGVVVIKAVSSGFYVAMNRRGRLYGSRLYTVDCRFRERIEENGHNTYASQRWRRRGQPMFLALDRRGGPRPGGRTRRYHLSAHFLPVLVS
ERp5 inh: inhibitors of human ERp5; Q15084; ERp5 insulin aggregation, absorbance 650 nm, 90 min; inhibition, % at 9.99 µM; 350,000 tested, 0.05% active; AID 651711;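 active means mean replicate inhibition above about 25%, with every replicate also reaching it, limit read from the data, passing the limit was not always enough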
Hits are given with their value; i = inactive; nt = not tested or not shown. Many of the other results were omitted from the sample, so hits are more common in it than they were.

SMILES | PDI inh | S100A4 inh HTS | ERAP1 inh | FGF22 binding | ERp5 inh
CNC[C@@H]1OCCCC[C@@H](C)Oc2ccc(NC(=O)Nc3ccc(C(F)(F)F)cc3)cc2C(=O)N([C@@H](C)CO)C[C@@H]1C | nt | i | i | i | i
COCCCNC(=O)C[C@@H]1C[C@@]2(C(=O)OC)CC(C)(C)CC=C2N(CCc2ccc(OC)c(OC)c2)C1=O | nt | i | nt | i | i
C[C@H](CO)N1C[C@H](C)[C@@H](CN(C)Cc2ccccn2)Oc2cc(-c3ccncc3)ccc2S1(=O)=O | nt | i | i | i | i
C[C@@H]1CN([C@H](C)CO)C(=O)c2c(c3ccccc3n2C)-c2ccccc2CO[C@H]1CN(C)Cc1cccc2c1OCCCO2 | nt | i | i | i | i
C=CCn1c(C2CCCCC2)n[nH]c1=S | i | i | i | i | i
CCNC(=O)CC1C(=O)N(C)C(=S)N1NC(=O)c1ccc(Cl)cc1 (configuration not stated) | i | nt | nt | nt | nt
CCCNC(=O)C1(C)CCN(C(=O)C(c2ccccc2)c2ccccc2)C1 (configuration not stated) | i | i | i | i | i
O=C(CSc1nc2ccccc2c(=O)n1-c1ccc(SC(F)F)cc1)Nc1ccc(N2CCOCC2)cc1 | i | i | i | 43.0 | i
O=C(N/N=C\c1ccccn1)C1c2ccccc2Oc2ccccc21 | i | i | i | i | i
O=C(CSc1ncnc2c1nnn2Cc1ccc(F)cc1)NCC1CCCO1 (configuration not stated) | i | 73.7 | i | i | i
CNC(=S)N1N=C(c2ccc(C)cc2)CC1c1ccc(N(C)C)cc1 (configuration not stated) | i | i | i | 43.6 | i
COc1ccc(N=C2S/C(=C\c3ccc(N4CCOCC4)o3)C(=O)N2CCc2c[nH]c3ccccc23)cc1 | i | nt | nt | nt | nt
CCN1CCN(CCCNC(=O)CCc2nc(-c3ccc(OC)cc3)no2)CC1 | i | i | i | 43.2 | i
Cc1cc(NC(=O)COC(=O)[C@@H](NS(=O)(=O)c2ccccc2)C(C)C)no1 | i | i | i | 43 | i
CCN(CC(=O)Nc1ccc(NC(C)=O)cc1)C(=O)C(c1ccccc1)c1ccccc1 | i | i | i | 43 | i
CCOc1ccc(NC(=O)c2ccc(NC(=S)NC3CC3)cc2)cc1 | i | i | i | 1.9 | i
N#Cc1ccsc1NC(=O)COC(=O)c1cc(Br)ccc1O | i | i | i | i | i
O=C(C1CCOCC1)N1C[C@@H]2[C@H](c3ccccc31)[C@H](CO)N2Cc1ccccc1F | nt | i | i | i | i
CC(C)(C)NC(=O)c1nn(Cc2ccccc2)c(=O)c2ccccc12 | i | i | i | 43 | i
Cc1[nH][nH]c(=O)c1C(c1ccc(-c2ccc(C(=O)O)cc2)o1)c1c(C)[nH][nH]c1=O | i | i | i | i | i
C/C=C/c1ccc2c(c1)O[C@@H](CN(C)S(C)(=O)=O)[C@H](C)CN([C@H](C)CO)S2(=O)=O | nt | i | i | i | 88
O=C(Nc1cccc(O)c1)c1cnn2cccnc12 | i | i | i | i | i
COc1ccccc1-c1ccc2c(c1)O[C@H](CN(C)C(C)=O)[C@@H](C)CN([C@@H](C)CO)S2(=O)=O | nt | 123 | i | i | i
Cn1cc(SCC(=O)NC2CCCCC2)c2ccccc21 | i | i | i | i | i
Cc1ccc(-c2noc(CCC(=O)NCc3ccco3)n2)cc1 | i | nt | nt | nt | nt
SMILES | PDI inh | S100A4 inh HTS | ERAP1 inh | FGF22 binding | ERp5 inh
COc1ccc(C(=O)Nc2cc(Cl)ccc2N2CCOCC2)cc1S(=O)(=O)N1CCOCC1 | i | i | i | i | i
O=[N+]([O-])c1cc(-n2cnnn2)ccc1N1CCC(Cc2ccccc2)CC1 | i | nt | nt | nt | nt
Cn1cc(CCNC(=O)CCc2nnc(CCCCc3ccccc3)o2)cn1 | i | i | i | i | i
O=C(O)c1cc(O)c2c(c1)[C@H]([C@H]1c3cc(C(=O)O)cc(O)c3C(=O)c3c(O[C@@H]4O[C@H](CO)[C@@H](O)[C@H](O)[C@H]4O)cccc31)c1cccc(OC3O[C@H](CO)[C@@H](O)[C@H](O)[C@H]3O)c1C2=O (some centres not stated) | 47 | i | i | i | i
C[C@H](CO)N1C[C@H](C)[C@H](CN(C)Cc2cncnc2)Oc2ncc(-c3cccc(C#N)c3)cc2C1=O | nt | i | i | i | 52.3
COc1ccc(/C=C(\NC(=O)c2ccccc2)C(=O)OCC2CCCN3CCCCC23)cc1OC (configuration not stated) | i | i | i | 43.8 | i
COc1ccc(OCC(=O)N/N=C/C=C/c2ccccc2)cc1 | i | i | i | 42.9 | i
CCOc1ccc(NC(=O)c2ccc(NC(=S)NC3CCCCC3)cc2)cc1 | i | i | i | i | i
COc1ccc(CNC(=O)C(c2ccncc2)N(C(=O)Cc2cccs2)c2ccccc2)cc1 (configuration not stated) | i | i | i | i | i
O=C(c1cc2cc([N+](=O)[O-])ccc2oc1=O)N1CCN(c2ncccn2)CC1 | i | nt | nt | nt | nt
CN(Cc1cc(Cl)cc(Cl)c1)[C@H]1C[C@H]2c3[nH]c4ccccc4c3CCN2C(=O)[C@H]1CO | i | i | i | i | i
O=C(CCNC(=O)c1ccc(Br)cc1)NNC(=O)c1ccccc1 | i | i | i | 43 | i
Cc1nc2ccccc2n1CC(O)COc1ccc(Br)cc1 (configuration not stated) | i | i | i | 43.9 | i
Cc1noc(C)c1S(=O)(=O)N(C)C[C@@H]1Oc2ccc(NC(=O)C3CC3)cc2CC(=O)N([C@@H](C)CO)C[C@H]1C | nt | 142 | i | i | i
O=C(NC1CC(=O)N(c2ccc(Cl)cc2)C1)N1CCN(C(=O)c2ccco2)CC1 (configuration not stated) | i | i | i | i | i
Cn1c(CN2CCCC2)c(C#N)c2ccccc21 | i | i | i | 43.2 | i
CC1CN(c2ccc(Cl)cc2)c2nc3c(c(=O)[nH]c(=O)n3C)n2C1 (configuration not stated) | i | i | i | i | i
O=C(/C=C/c1ccc2c(c1)OCO2)Nc1ccc(Cl)cn1 | i | i | i | i | i
C[C@@H]1CN([C@H](C)CO)C(=O)c2cc(NC(=O)C3CCCCC3)ccc2O[C@@H]1CN(C)Cc1ccc(-c2ccccc2)cc1 | nt | i | nt | i | i
Cc1n[nH]c(=O)nc1N/N=C/c1ccco1 | i | i | i | 44.1 | i
CC(C)[C@H](NC(N)=O)C(=O)NNC(=O)COc1cccc(C(F)(F)F)c1 | i | i | 54 | i | i
O=C(Nc1cccc2ccccc12)OCc1ccccc1 | i | i | i | 43.8 | i
COCCN(C(=O)CCc1nnc(CCc2c[nH]c3ccccc23)o1)C(C)C | i | i | i | 44 | i
Cn1ncc2c(=O)n(/N=C/c3ccccc3)cnc21 | i | i | i | 44 | i
O=C(O)c1ccc(N=C2NC(=O)C(CO)(CO)S2)cc1 | i | i | i | i | i
COc1ccc(NC(=O)Nc2cccc3c2O[C@@H](CN(C)C(=O)Nc2ccc(F)cc2)[C@@H](C)CN([C@H](C)CO)C3=O)cc1 | nt | i | i | i | i
Cc1cnc(C(=O)N2CCN(S(=O)(=O)c3cccc(Br)c3)CC2)cn1 | i | i | i | i | i
